Source: ChEMBL document CHEMBL1121439, “Accumulation of drugs by guinea pig isolated atria. Quantitative correlations” (J Med Chem, 1980)

How the values were obtained:
Cavia porcellus = species on record: Cavia porcellus; test: Ability to bind to guinea pig atrial homogenate; conditions: Cardiac atrium
In short: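 Guinea pig left and right atria were blotted 90 s, weighed, and homogenized (6%, g/v) in ice-cold 0.067 M Sørensen phosphate buffer, pH 7.4, for three 20-s bursts. Radiolabeled drug (3.3×10^-6 M) was incubated with 4% (g/v) homogenate for 90 min at room temperature under partial saturation. Total aliquot and supernatant after 145000g, 15 h, 25 °C were counted. Result given as log B/F.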

[1] = Tested for the dissociation constant of the compound; format: ADME
[2] = Partition coefficient (logP); format: physicochemical; conditions: octanol/water
Albumin [3] = molecular target: T1, Albumin (Homo sapiens, UniProt P02768); test: Ability to bind to human serum albumin (HSA)
T1 sequence (P02768 whole entry): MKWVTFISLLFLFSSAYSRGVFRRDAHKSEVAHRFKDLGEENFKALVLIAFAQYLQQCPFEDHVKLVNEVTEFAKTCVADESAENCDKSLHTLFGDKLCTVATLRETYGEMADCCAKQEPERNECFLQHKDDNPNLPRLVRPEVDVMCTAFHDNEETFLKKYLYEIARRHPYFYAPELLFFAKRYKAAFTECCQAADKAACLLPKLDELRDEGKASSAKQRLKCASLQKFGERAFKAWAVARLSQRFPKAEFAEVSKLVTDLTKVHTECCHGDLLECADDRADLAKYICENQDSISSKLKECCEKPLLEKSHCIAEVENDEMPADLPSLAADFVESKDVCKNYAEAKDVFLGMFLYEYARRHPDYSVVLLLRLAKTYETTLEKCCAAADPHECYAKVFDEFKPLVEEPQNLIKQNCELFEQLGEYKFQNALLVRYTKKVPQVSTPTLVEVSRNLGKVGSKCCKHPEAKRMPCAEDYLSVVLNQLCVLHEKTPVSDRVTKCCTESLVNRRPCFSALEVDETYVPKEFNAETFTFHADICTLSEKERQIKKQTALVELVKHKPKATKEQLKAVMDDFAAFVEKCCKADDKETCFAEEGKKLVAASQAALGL

Albumin [4] = molecular target: T1, Albumin; test: Ability to bind to human serum albumin
In short: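 Purified human serum albumin, 4% (g/v), with radiolabeled drug at 3.3×10^-6 M in 0.067 M Sørensen phosphate buffer pH 7.4 (partial saturation). Incubated 90 min at room temperature. Radioactivity counted in an aliquot before and after centrifugation at 145000g for 15 h at 25 °C. Binding expressed as log B/F.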

| Compound | Log B/F (Cavia porcellus) | pKa [1] | logP ([2]; read-out: logP) | Log B/F (Albumin [3]) | logP [2] | Log B/F (Albumin [4]) |
| --- | --- | --- | --- | --- | --- | --- |
| COc1ccc(CCN(C)CCCC(C#N)(c2ccc(OC)c(OC)c2)C(C)C)cc1OC (configuration not stated) | 0.114 | 9.2 | – | – | – | – |
| OC[C@H]1O[C@@](CO)(O[C@H]2O[C@H](CO)[C@@H](O)[C@H](O)[C@H]2O)[C@@H](O)[C@@H]1O | -4 | – | – | – | – | – |
| C=CCc1ccccc1OCC(O)CNC(C)C (configuration not stated) [ALPRENOLOL] | -0.158 | – | 3.1 | – | – | – |
| CCCNC(C)C(=O)Nc1c(C)csc1C(=O)OC (configuration not stated) [ARTICAINE] | -0.739 | 7.8 | – | -0.281 | 2.41 | – |
| O=C1CCC(c2ccccc2)(C2CCN(Cc3ccccc3)CC2)C(=O)N1 (configuration not stated) [BENZETIMIDE] | -0.184 | – | 3.55 | – | – | 0.087 |
| C[C@@H]1C[C@H]2[C@@H]3CCC4=CC(=O)C=C[C@]4(C)[C@@]3(F)[C@@H](O)C[C@]2(C)[C@@]1(O)C(=O)CO [DEXAMETHASONE] | – | – | 1.74 | – | – | – |
| C[C@H]1O[C@@H](O[C@H]2[C@@H](O)C[C@H](O[C@H]3[C@@H](O)C[C@H](O[C@H]4CC[C@@]5(C)[C@H](CC[C@@H]6[C@@H]5CC[C@]5(C)[C@@H](C7=CC(=O)OC7)CC[C@]65O)C4)O[C@@H]3C)O[C@@H]2C)C[C@H](O)[C@@H]1O [DIGITOXIN] | – | – | 1.76 | 3.222 | – | – |
| O=C(O)[C@H]1O[C@@H](O)[C@H](O)[C@@H](O)[C@@H]1O [GLUCURONATE] | -4 | 3.2 | -2.57 | -2 | – | – |
| COc1ccc2c(c1)c(CC(=O)O)c(C)n2C(=O)c1ccc(Cl)cc1 [INDOMETHACIN] | – | – | 2 | – | – | – |
| COCCc1ccc(OCC(O)CNC(C)C)cc1 (configuration not stated) [METOPROLOL] | – | – | 2.34 | – | – | – |
| CCC1(c2ccccc2)C(=O)NC(=O)NC1=O [PHENOBARBITAL] | – | 7.5 | 1.43 | 0.11 | – | – |
| CCC(c1ccccc1)c1c(O)c2ccccc2oc1=O (configuration not stated) [PHENPROCOUMON] | – | 5 | 3.62 | 2.128 | – | – |
